Measurements collected from several papers.
Protocols differ between the studies behind these lines.
Target: Serine/threonine-protein kinase Nek4 (NEK4, Homo sapiens, UniProt P51957)

For Clc1ccc(Nc2nnc(Cc3ccncc3)c3ccccc23)cc1, the remaining signal was 97.7% (cell-free assay; 0.5 µM).
COc1cc2ncnc(Nc3ccc(Oc4ccccc4)c(C)c3C)c2cc1OC has an inhibition of 2% (enzyme activity, inhibitor; 1 µM).
For CCC(=O)N[C@@H]1CC[C@H](C(=O)N(C)c2ccc(-c3nc4ccccc4o3)cc2)C1, the remaining binding was 95% (cell-free assay, competition with immobilised ligand; 1 µM).
With N#CCCc1ccc2c(c1)-c1[nH]c3ccc([N+](=O)[O-])cc3c1CC(=O)N2 the remaining signal was 104% (cell-free assay; 0.5 µM).
For CN(C)C1CCN(CC#Cc2nn(C3CCCC3)c3nc(NCc4ccccc4)ncc23)C1 (stereo not drawn), the inhibition was 8% (enzyme activity, inhibitor, FRET; 1 µM).
The remaining binding of COCCOc1nc(-c2ccc(Cl)nc2)nc2c1CN(C(=O)c1ncn3ccccc13)CC2 is reported as 100% (cell-free assay, competition with immobilised ligand; 0.1 µM).
CC(C)(O)[C@H]1CC[C@H](Nc2ccc3ncc(-c4cccc(C(F)(F)F)c4)n3n2)CC1 has a remaining activity of 84.3% (enzyme activity, inhibitor; 1 µM).
O=C(Nc1cnc(Oc2ccc(F)cc2)nc1)N1CCc2ncccc2[C@@H]1c1ccc(F)cc1 has a remaining binding of 79% (cell-free assay, competition with immobilised ligand; 1 µM).
With COc1cccc2c(NCc3ccccc3)nc(-n3c(N)nc4ccccc43)nc12 the inhibition was -7.4% (target engagement in cells, inhibitor, chemoproteomics; 20 mM).
With CC(=O)N1CCC(c2ccc(C(=O)NC3=NCCN3)cc2C(F)(F)F)CC1 the remaining binding was 100% (cell-free assay, competition with immobilised ligand; 1 µM).
For c1ccc(CNc2nc(N3CCOc4ccccc43)nc3c2CCCC3)cc1, the inhibition was -18.5% (target engagement in cells, inhibitor, chemoproteomics; 20 mM).
C[C@@]1(Cc2ccc(C#N)cc2)C(=O)N(c2cc(Cl)cc(Cl)c2)c2ncc(C(=O)NC3(c4nc(C5CCC5)no4)CC3)n21 has a remaining binding of 12% (cell-free assay, competition with immobilised ligand; 1 µM).
With Cc1sc(C(=O)NC2COC2)cc1-n1cc(NC(=O)Nc2c(F)cccc2Cl)cn1 the remaining activity was 75.5% (enzyme activity, inhibitor; 10 µM).
CN1CC(Oc2cnc(C#N)cc2-c2ccn3nc(NC(=O)C4CC4)cc3c2)C1 gave an inhibition of 2% (enzyme activity, inhibitor; 1 µM).
CCCS(=O)(=O)Nc1ccc(F)c(C(=O)c2c[nH]c3ncc(-c4ccc(Cl)cc4)cc23)c1F has an inhibition of < 10% (enzyme activity, inhibitor; 1 µM).
CC(C)(C)c1nc2c(s1)c1nc(N)ncc1c1ccc(NS(=O)(=O)c3c(F)cccc3F)c(F)c12 has a remaining activity of 96% (enzyme activity, inhibitor, radiometric; 1 µM).
CCN1CCN(Cc2ccc(NC(=O)c3ccc(C)c(/C=C/c4cnc5[nH]ccc5c4OC)c3)cc2C(F)(F)F)CC1 has an inhibition of -31% (target engagement in cells, inhibitor, chemoproteomics; A-375; 50 nM).
COc1cc2c(N3CCN(C(=O)Nc4ccc(OC(C)C)cc4)CC3)ncnc2cc1OCCCN1CCCCC1 has a remaining signal of 90.3% (cell-free assay; 0.5 µM).
